22 molecules from ChEMBL document CHEMBL1629514, “Synthesis, biological activity, and evaluation of the mode of action of novel antitubercular benzofurobenzopyrans substituted on A ring” (Eur J Med Chem, 2010) can be followed below.

In assay [1] the test system is Mycobacterium tuberculosis. Nature of the assay: Antimycobacterial activity against Mycobacterium tuberculosis H37Rv after 6 days by Microdilution Resazurin assay. The format is functional. Conditions: 144 h. In a few lines:
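M. tuberculosis H37Rv grown in 7H9 with 10% ADC enrichment. Two-fold serial dilutions from 500 to 0.9 µg/mL, using DMSO stocks, in 7H9. Incubated at 37 °C for 6 days, then 0.01% resazurin added and incubated a further 24 h. MIC is the lowest concentration preventing the blue-to-pink colour change. DMSO growth controls and isoniazid (1 µg/mL to 1 ng/mL) were included.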
Background: In broth dilution the organism is exposed to a series of concentrations in liquid medium.

The subject of another assay is Vero. In words: Cytotoxicity against african green monkey Vero cells assessed as cell growth after 48 hrs by hemocytometry. The format is cell-based. Conditions: Chlorocebus sabaeus. An outline of the steps:
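VERO cells grown in DMEM with 10% v/v FBS plus penicillin/streptomycin, 37 °C, humidified 5% CO2. Log-phase cells seeded in 24-well plates and allowed to attach 3 h. Compounds diluted in DMSO (final ≤0.4% v/v) and tested at 10^-8 to 10^-4 M. Cells counted after 48 h. Two experiments in duplicate; mean used to derive IC50.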

A short description of assay [2]: Selectivity index, ratio of IC50 for african green monkey VERO cells to MIC95 for Mycobacterium tuberculosis H37Rv. The format is functional. In a few lines:
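VERO cells grown in DMEM with 10% FBS at 37 °C and 5% CO2. Seeded at 2×10^4 cells/mL and allowed to attach for 3 h. Compounds added at 10^-8 to 10^-4 M (DMSO ≤0.4% v/v) and cells counted by hemocytometer after 48 h. IC50 from means of two experiments in duplicate. SI is VERO IC50 divided by the M. tuberculosis MIC95.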

In assay [3] the test system is Mycolicibacterium smegmatis. Nature of the assay: Antimycobacterial activity against Mycobacterium smegmatis mc2155 assessed as inhibition of mycolic acid biosynthesis at 1 to 25 ug/ml after 15 mins. The format is functional. In a few lines: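 Cell-free assay on cell wall extracts from bacteria washed in phosphate buffer and disrupted at 0.8 kbar, using 500 µg extract protein. Buffer was 100 mM potassium phosphate pH 7.0 with 3 mM MgCl2, 7 mM KHCO3, 7 mM ATP and 0.7 mM CoASH. Compounds (5% v/v DMSO final) preincubated 15 min at 37 °C, then [1-14C]acetate added for 60 min at 37 °C. Reactions saponified and mycolate profiles run on TLC; % inhibition taken against control. Thiolactomycin was the reference, run at two concentrations.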

The test system of assay [4] is Mycolicibacterium smegmatis. Nature of the assay: Antimycobacterial activity against Mycobacterium smegmatis. Type of assay: functional.
The test system of assay [5] is Mycobacterium tuberculosis. Nature of the assay: Antimycobacterial activity against Mycobacterium tuberculosis. The format is functional.

≈ marks a conversion by molar mass, not a printed value.

For `NNC(=O)c1ccncc1` [ISONIAZID], in assay [1], the MIC95 worked out at 1.8 µM (≈ 0.247 µg/mL). The IC50 in the assay on Vero is above 100 µM.
`CC1(C)C=Cc2c(ccc3c2oc2ccc4c(c23)C=CC(C)(C)O4)O1` gave an MIC95 in assay [1] above 300 µM.
Turning to `COc1cccc2c1C(=O)c1c(O)c3c(c(O)c1C2=O)C[C@@](O)(C(=O)CO)C[C@@H]3O[C@H]1C[C@H](N)[C@H](O)[C@H](C)O1` [DOXORUBICIN], the IC50 in the assay on Vero turned out to be 3.6 µM.
In assay [1], `CC1(C)C=Cc2c(ccc3oc4cccc(O)c4c23)O1` had an MIC95 of 95 µM (≈ 25.3 µg/mL). Besides, the IC50 in the assay on Vero stood at 9.1 µM. The “Selectivity Index” value in assay [2] was found to be 0.1.
As to `COc1ccc2oc3ccc4c(c3c2c1)C=CC(C)(C)O4`, the MIC95 in assay [1] came to 45 µM (≈ 12.6 µg/mL). The IC50 in the assay on Vero amounted to 100 µM. The “Selectivity Index” value in assay [2] is given as 2.2. For the same molecule, in assay [3], the “inhibition (INH)” value is on record as above 60%.
In assay [1], `CC1(C)C=Cc2c(ccc3oc4cc(O)ccc4c23)O1` showed an MIC95 of 23.5 µM (≈ 6.26 µg/mL). Moreover, the IC50 in the assay on Vero was 9.2 µM. In addition, the “Selectivity Index” value in assay [2] is recorded as 0.4.
As to `CC1(C)C=Cc2c(ccc3oc4c(O)cccc4c23)O1`, the MIC95 in assay [1] amounted to 23.5 µM (≈ 6.26 µg/mL). For the same molecule, the half-maximal inhibitory concentration (IC50) with Vero turned out to be 3.3 µM. The “Selectivity Index” value in assay [2] was 0.1.
In turn, `COc1ccc2oc3cc4c(cc3c2c1)OC(C)(C)C=C4` showed an MIC95 in assay [1] of 89 µM (≈ 24.9 µg/mL). Moreover, in assay [2], the “Selectivity Index” value turned out to be 83.2.
Turning to `COc1cccc2c1oc1ccc3c(c12)C=CC(C)(C)O3`, the MIC95 in assay [1] is 45 µM (≈ 12.6 µg/mL). The IC50 in the assay with Vero is 100 µM. The “Selectivity Index” value in assay [2] is 2.2. The “inhibition (INH)” value in assay [3] was above 60%.
Turning to `CC1(C)C=Cc2c(ccc3oc4ccncc4c23)O1`, the MIC95 came to 8 µg/mL (≈ 31.8 µM) in assay [4] and 16 µg/mL (≈ 63.7 µM) in assay [5].
As to `CC1(C)C=Cc2c(ccc3oc4c(Cl)cccc4c23)O1`, in assay [1], the MIC95 is 87.5 µM (≈ 24.9 µg/mL). Also, the IC50 with Vero was 100 µM. The “Selectivity Index” value in assay [2] was found to be 1.2.
For the molecule `CC(=O)c1ccc2oc3ccc4c(c3c2c1)CCC(C)(C)O4`, the MIC95 in assay [1] was above 340 µM.
As to `CC1(C)CCc2c(ccc3oc4ccc(O)cc4c23)O1`, in assay [1], the MIC95 is 46.5 µM (≈ 12.5 µg/mL). For the same molecule, the IC50 in the assay with Vero came to 18 µM. Further, in assay [2], the “Selectivity Index” value is 0.4.
Taken in the same sequence, the figures for `CC1(C)C=Cc2c(ccc3oc4ccccc4c23)O1` were 100 µM (≈ 25 µg/mL), 320 µM and 3.2.
As to `CC1(C)C=Cc2c(ccc3oc4cccc(Cl)c4c23)O1`, the MIC95 in assay [1] is 43.8 µM (≈ 12.5 µg/mL). Also, the IC50 in the assay on Vero turned out to be 100 µM. Besides, the “Selectivity Index” value in assay [2] is listed as 2.3.
In assay [1], `CC1(C)C=Cc2c(ccc3oc4ccc(O)cc4c23)O1` displayed an MIC95 of 47 µM (≈ 12.5 µg/mL). In addition, the IC50 with Vero was determined as 5 µM. The “Selectivity Index” value in assay [2] came to 0.1.
In the case of `CC(=O)c1ccc2oc3ccc4c(c3c2c1)C=CC(C)(C)O4`, the MIC95 in assay [1] was above 1710 µM.
The molecule `CC1(C)C=Cc2c(ccc3oc4cc(Br)ccc4c23)O1` showed an MIC95 in assay [1] of 37.5 µM (≈ 12.3 µg/mL). Besides, the “Selectivity Index” value in assay [2] worked out at 93.3.
As for `COc1ccc2c(c1)oc1ccc3c(c12)C=CC(C)(C)O3`, in assay [1], the MIC95 worked out at 89 µM (≈ 24.9 µg/mL). Besides, the IC50 in the assay on Vero is 100 µM. In assay [2], the “Selectivity Index” value is recorded as 1.1. Besides, the “inhibition (INH)” value in assay [3] is above 60%.
Turning to `CC1(C)C=Cc2c(ccc3oc4ccc(Cl)cc4c23)O1`, the MIC95 in assay [1] was determined as 353 µM (≈ 101 µg/mL). Also, the IC50 in the assay on Vero worked out at 290 µM. In addition, the “Selectivity Index” value in assay [2] amounted to 0.8.
`COc1cccc2oc3ccc4c(c3c12)C=CC(C)(C)O4` came in with an MIC95 in assay [1] of 45 µM (≈ 12.6 µg/mL). Further, in the assay with Vero, the IC50 amounted to 280 µM. For the same molecule, the “Selectivity Index” value in assay [2] is given as 6.2. The “inhibition (INH)” value in assay [3] is on record as above 60%.
In the case of `CC1(C)C=Cc2c(ccc3oc4cc(-c5ccc6c(c5)oc5ccc7c(c56)C=CC(C)(C)O7)ccc4c23)O1`, the MIC95 in assay [1] was above 200 µM.

For orientation: IC50 means the midpoint of a concentration-inhibition curve.
